# Experimental data as given in ChEMBL document CHEMBL4411317 (Bioorg Med Chem, 2019).
# Molecular target: Dipeptidyl peptidase 8 (Homo sapiens, UniProt Q6V1X1)
# Assay: Inhibition of recombinant full-length human N-terminal GST-tagged DPP8 expressed in Sf9 insect cells using Gly-Pro-AMC as substrate measured at 60 secs interval for 20 mins by fluorescence assay
# Settings: not given
# Chain of Dipeptidyl peptidase 8 (Q6V1X1 whole entry): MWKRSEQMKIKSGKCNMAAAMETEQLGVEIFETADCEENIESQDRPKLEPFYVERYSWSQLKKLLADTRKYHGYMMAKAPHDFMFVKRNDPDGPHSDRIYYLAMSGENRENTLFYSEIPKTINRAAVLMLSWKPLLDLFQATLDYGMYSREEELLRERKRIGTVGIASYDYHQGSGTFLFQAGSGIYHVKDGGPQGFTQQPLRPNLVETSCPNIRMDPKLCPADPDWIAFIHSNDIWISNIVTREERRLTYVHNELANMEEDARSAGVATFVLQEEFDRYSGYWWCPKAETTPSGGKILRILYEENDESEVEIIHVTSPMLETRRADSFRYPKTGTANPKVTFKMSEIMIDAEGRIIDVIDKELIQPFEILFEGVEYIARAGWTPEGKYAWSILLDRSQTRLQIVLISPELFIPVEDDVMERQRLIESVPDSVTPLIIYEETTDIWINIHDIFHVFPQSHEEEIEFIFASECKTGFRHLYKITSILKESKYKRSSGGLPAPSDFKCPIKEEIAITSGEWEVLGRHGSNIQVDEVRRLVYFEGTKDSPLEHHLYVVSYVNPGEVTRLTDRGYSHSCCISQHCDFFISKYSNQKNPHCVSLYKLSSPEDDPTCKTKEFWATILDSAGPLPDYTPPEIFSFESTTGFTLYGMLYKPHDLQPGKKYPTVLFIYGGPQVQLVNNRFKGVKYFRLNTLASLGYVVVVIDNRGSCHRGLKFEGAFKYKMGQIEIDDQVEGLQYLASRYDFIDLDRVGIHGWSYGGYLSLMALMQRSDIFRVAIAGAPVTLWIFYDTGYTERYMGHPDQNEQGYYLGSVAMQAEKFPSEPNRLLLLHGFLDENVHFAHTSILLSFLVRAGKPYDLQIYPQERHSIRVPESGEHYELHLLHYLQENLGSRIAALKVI
row,IC50,SMILES
1,> 100 µM,CC#CCn1c(N2CCC[C@@H](N)C2)cc(=O)n(Cc2cc(Br)ccc2C(=O)O)c1=O
2,> 100 µM,CC#CCn1c(N2CCC[C@@H](N)C2)cc(=O)n(Cc2cc(Br)ccc2C(=O)OC)c1=O
3,> 100 µM,CC#CCn1c(N2CCC[C@@H](N)C2)cc(=O)n(Cc2ccc(Br)cc2C(=O)O)c1=O
4,> 100 µM,CC#CCn1c(N2CCC[C@@H](N)C2)cc(=O)n(Cc2ccc(F)cc2C(=O)O)c1=O

# More lines, now with the values behind:
row,SMILES,IC50
1,CC#CCn1c(N2CCC[C@@H](N)C2)cc(=O)n(Cc2cc(OC)ccc2C(=O)O)c1=O,> 100 µM
2,CC#CCn1c(N2CCC[C@@H](N)C2)cc(=O)n(Cc2cc(C#N)ccc2C(=O)O)c1=O,> 100 µM
3,CC#CCn1c(N2CCC[C@@H](N)C2)cc(=O)n(Cc2cccc(F)c2C(=O)OC)c1=O,> 100 µM
4,CC#CCn1c(N2CCC[C@@H](N)C2)cc(=O)n(Cc2ccc(Cl)cc2C(=O)O)c1=O,> 100 µM
5,CC#CCn1c(N2CCC[C@@H](N)C2)cc(=O)n(Cc2ccccc2C(=O)O)c1=O,> 100 µM

# Molecular target: Dipeptidyl peptidase 9 (Homo sapiens, UniProt Q86TI2)
# Assay: Inhibition of recombinant full-length human N-terminal GST-tagged DPP9 expressed in Sf9 insect cells using Gly-Pro-AMC as substrate measured at 60 secs interval for 20 mins by fluorescence assay
# Settings: not given
# Chain of Dipeptidyl peptidase 9 (Q86TI2 whole entry): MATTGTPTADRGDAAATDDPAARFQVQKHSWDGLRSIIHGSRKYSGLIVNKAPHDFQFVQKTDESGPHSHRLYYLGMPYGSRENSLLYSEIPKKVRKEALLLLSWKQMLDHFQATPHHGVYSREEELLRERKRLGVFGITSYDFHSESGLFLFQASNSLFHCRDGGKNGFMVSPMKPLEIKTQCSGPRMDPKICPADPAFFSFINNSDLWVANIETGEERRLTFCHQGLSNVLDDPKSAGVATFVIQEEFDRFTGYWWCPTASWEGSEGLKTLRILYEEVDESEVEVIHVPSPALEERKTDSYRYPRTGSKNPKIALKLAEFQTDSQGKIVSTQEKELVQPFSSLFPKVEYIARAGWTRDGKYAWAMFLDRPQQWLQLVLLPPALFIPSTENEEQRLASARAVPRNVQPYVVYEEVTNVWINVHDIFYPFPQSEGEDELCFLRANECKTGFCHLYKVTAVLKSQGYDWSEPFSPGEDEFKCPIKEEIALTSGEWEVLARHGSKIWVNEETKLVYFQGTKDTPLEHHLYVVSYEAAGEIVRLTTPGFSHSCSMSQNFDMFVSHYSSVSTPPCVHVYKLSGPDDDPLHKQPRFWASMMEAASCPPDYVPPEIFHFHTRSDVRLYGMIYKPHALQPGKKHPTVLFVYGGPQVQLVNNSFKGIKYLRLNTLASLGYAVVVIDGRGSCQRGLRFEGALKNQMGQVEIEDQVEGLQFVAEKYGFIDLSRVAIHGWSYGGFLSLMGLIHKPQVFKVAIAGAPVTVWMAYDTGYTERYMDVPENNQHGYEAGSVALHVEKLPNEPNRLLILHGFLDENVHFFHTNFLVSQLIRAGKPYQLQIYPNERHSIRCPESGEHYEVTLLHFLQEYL
row,IC50,SMILES
1,> 100 µM,CC#CCn1c(N2CCC[C@@H](N)C2)cc(=O)n(Cc2cc(Br)ccc2C(=O)O)c1=O
2,> 100 µM,CC#CCn1c(N2CCC[C@@H](N)C2)cc(=O)n(Cc2cc(Br)ccc2C(=O)OC)c1=O
3,> 100 µM,CC#CCn1c(N2CCC[C@@H](N)C2)cc(=O)n(Cc2ccc(Br)cc2C(=O)O)c1=O
4,> 100 µM,CC#CCn1c(N2CCC[C@@H](N)C2)cc(=O)n(Cc2ccc(F)cc2C(=O)O)c1=O

# Further lines, the compound ahead of its results:
row,SMILES,IC50
1,CC#CCn1c(N2CCC[C@@H](N)C2)cc(=O)n(Cc2cc(OC)ccc2C(=O)O)c1=O,> 100 µM
2,CC#CCn1c(N2CCC[C@@H](N)C2)cc(=O)n(Cc2cc(C#N)ccc2C(=O)O)c1=O,> 100 µM
3,CC#CCn1c(N2CCC[C@@H](N)C2)cc(=O)n(Cc2cccc(F)c2C(=O)OC)c1=O,> 100 µM
4,CC#CCn1c(N2CCC[C@@H](N)C2)cc(=O)n(Cc2ccc(Cl)cc2C(=O)O)c1=O,> 100 µM
5,CC#CCn1c(N2CCC[C@@H](N)C2)cc(=O)n(Cc2ccccc2C(=O)O)c1=O,> 100 µM

# Test system: not listed separately
# Assay: Cytotoxicity against human LO2 cells assessed as cell viability at 100 uM after 48 hrs by MTT assay relative to control
# Type: cell-based, L02
# Settings: read-out: Activity
# How it was run: (§1)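 Hepatic LO2 cells grown in DMEM with 10% FBS and antibiotics at 37 °C, 5% CO2; log-phase cells seeded at 1 × 10^4 per well and exposed to compounds for 48 h. MTT (5 mg/mL stock in PBS) added 4 h before end; formazan dissolved in DMSO, absorbance read at 490 nm.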
row,SMILES,"viability at 48 h, 100 µM"
1,CC#CCn1c(N2CCC[C@@H](N)C2)cc(=O)n(Cc2cc(Br)ccc2C(=O)O)c1=O,70%
2,CC#CCn1c(N2CCC[C@@H](N)C2)cc(=O)n(Cc2cc(Br)ccc2C(=O)OC)c1=O,14%
3,CC#CCn1c(N2CCC[C@@H](N)C2)cc(=O)n(Cc2cccc(F)c2C(=O)O)c1=O,70%
4,CC#CCn1c(N2CCC[C@@H](N)C2)cc(=O)n(Cc2cccc(F)c2C(=O)OC)c1=O,70%

# Test system: not listed separately
# Assay: Cytotoxicity against human LO2 cells assessed as cell viability at 50 uM after 48 hrs by MTT assay relative to control
# Type: cell-based, L02
# Settings: read-out: Activity
# How it was run: as §1
row,SMILES,"viability at 48 h, 50 µM"
1,CC#CCn1c(N2CCC[C@@H](N)C2)cc(=O)n(Cc2cc(Br)ccc2C(=O)O)c1=O,90%
2,CC#CCn1c(N2CCC[C@@H](N)C2)cc(=O)n(Cc2cccc(F)c2C(=O)O)c1=O,90%
3,CC#CCn1c(N2CCC[C@@H](N)C2)cc(=O)n(Cc2cccc(F)c2C(=O)OC)c1=O,90%

# Test system: not listed separately
# Assay: Cytotoxicity against human LO2 cells assessed as cell viability at 20 uM after 48 hrs by MTT assay relative to control
# Type: cell-based, L02
# Settings: read-out: Activity
# How it was run: as §1
row,SMILES,"viability at 48 h, 20 µM"
1,COc1cccc2c1C(=O)c1c(O)c3c(c(O)c1C2=O)C[C@@](O)(C(=O)CO)C[C@@H]3O[C@H]1C[C@H](N)[C@H](O)[C@H](C)O1 [DOXORUBICIN],11%

# Test system: not listed separately
# Assay: Retention time of the compound in water at 1 uM by LC/MS/MS method
# Type: physicochemical
# Settings: buffer
row,Retention_time,SMILES
1,2.03 min,CC#CCn1c(N2CCC[C@@H](N)C2)cc(=O)n(Cc2cccc(F)c2C(=O)O)c1=O
2,5.41 min,CC#CCn1c(N2CCC[C@@H](N)C2)cc(=O)n(Cc2cccc(F)c2C(=O)OC)c1=O

# Test system: not listed separately
# Assay: Retention time of the compound in rat plasma at 1 uM by LC/MS/MS method
# Type: ADME, cell-free
# Settings: not given
row,Retention_time,SMILES
1,5.41 min,CC#CCn1c(N2CCC[C@@H](N)C2)cc(=O)n(Cc2cccc(F)c2C(=O)OC)c1=O

# Test system: not listed separately
# Assay: Drug metabolism in rat plasma assessed as (R)-2-((4-(3-Aminopiperidin-1-yl)-3-(but-2-yn-1-yl)-2,6-dioxo-3,6-dihydropyrimidin-1(2H)-yl)methyl)-6-fluorobenzoic acid hydrochloride formation at 1 uM after 30 mins by LC/MS/MS method
# Type: ADME, cell-free
# Settings: 0.5 h
# How it was run: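 Ester prodrug incubated with rat plasma at 37 °C for 0 and 30 min; ester and formed acid quantified by LC/MS/MS.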
row,Drug metabolism,SMILES
1,Metabolite_Detected,CC#CCn1c(N2CCC[C@@H](N)C2)cc(=O)n(Cc2cccc(F)c2C(=O)OC)c1=O

# Test system: not listed separately
# Assay: Retention time of the compound in rat plasma by LC/MS/MS method
# Type: ADME, cell-free
# Settings: not given
row,Retention_time,SMILES
1,2 min,CC#CCn1c(N2CCC[C@@H](N)C2)cc(=O)n(Cc2cccc(F)c2C(=O)O)c1=O

# Test system: Mus musculus
# Assay: Hypoglycemic activity in po dosed Kunming mouse assessed as decrease in blood glucose AUC (0 to 120 mins) administered as single dose treated for 30 mins prior to glucose load by OGTT
# Type: functional, organism-based
# Settings: not given
# How it was run: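 Male Kunming mice (20±2 g) fasted overnight (12 h), randomized (n = 8), given a single oral dose suspended in water vehicle; oral glucose 3 g/kg 30 min later. Blood sampled at -30, 0, 15, 30, 60 and 120 min; glucose AUC0–120 min versus vehicle, mean ± SEM, one-way ANOVA with Dunnett's test.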
row,SMILES,Activity
1,CC#CCn1c(N2CCC[C@@H](N)C2)cc(=O)n(Cc2cccc(F)c2C(=O)OC)c1=O,Dose-dependent effect
